Assay results as given in ChEMBL document CHEMBL1817570, “Unsymmetrical cyclotriazadisulfonamide (CADA) compounds as human CD4 receptor down-modulating agents” (J Med Chem, 2011).
Structures can show the parent of a compound that is named as a salt.

System: CHO
Assay: Downmodulation of human CD4 expressed in CHO cells transfected with CD4-YFP construct assessed as decrease in fluorescence intensity after 24 hrs by flow cytometry analysis
Type: functional, cell-based
Conditions: Cricetulus griseus
Procedure, shortened: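 CHO cells stably expressing human CD4 fused at its C-terminus to YFP, exposed to a range of concentrations for 24 h at 37 °C. Cells were washed, fixed in 1% formaldehyde and analysed at once by flow cytometry with 488 nm excitation, reading YFP in FL-1. YFP median fluorescence intensity was expressed as % of untreated control after subtracting the background of nontransfected cells. IC50 is the 50% CD4 down-modulation point, reported as mean ± SD of three independent experiments (two for some).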

SMILES: C=C1CN(S(=O)(=O)c2ccc(C)cc2)CCCN(CC2CCCCC2)CCCN(S(=O)(=O)c2ccc(C)cc2)C1
- IC50 (read-out: IC50): 190 nM
- IC50 (read-out: pIC50 (converted)): 186 nM

SMILES: C=C1CN(S(=O)(=O)c2ccc(C)cc2)CCCN(CC2CCCCC2)CCCN(S(=O)(=O)c2cccc3cnccc23)C1
- IC50 (read-out: IC50): > 25000 nM
- IC50 (read-out: pIC50 (converted)): 22900 nM

SMILES: C=C1CN(S(=O)(=O)c2ccc(C)cc2)CCCN(Cc2ccccc2)CCCN(S(=O)(=O)c2ccc(OC)cc2)C1
- IC50 (read-out: IC50): 300 nM
- IC50 (read-out: pIC50 (converted)): 295 nM

SMILES: C=C1CN(S(=O)(=O)c2ccc(C)cc2)CCCN(CC2CCCCC2)CCCN(S(=O)(=O)c2ccccc2[N+](=O)[O-])C1
- IC50 (read-out: IC50): 220 nM
- IC50 (read-out: pIC50 (converted)): 224 nM

SMILES: C=C1CN(S(=O)(=O)c2ccc(C)cc2)CCCN(CC2CCCCC2)CCCN(S(=O)(=O)c2ccc(OC)cc2)C1
- IC50 (read-out: IC50): 46 nM
- IC50 (read-out: pIC50 (converted)): 45.7 nM

SMILES: C=C1CN(S(=O)(=O)c2ccccc2)CCCN(CC2CCCCC2)CCCN(S(=O)(=O)c2ccc(C)cc2)C1
- IC50 (read-out: IC50): 430 nM
- IC50 (read-out: pIC50 (converted)): 437 nM

SMILES: C=C1CN(S(=O)(=O)c2ccc(OC)cc2)CCCN(Cc2ccccc2)CCCN(S(=O)(=O)c2ccc(OC)cc2)C1
- IC50 (read-out: IC50): 230 nM
- IC50 (read-out: pIC50 (converted)): 229 nM

SMILES: C=C1CN(S(=O)(=O)c2ccc(C)cc2)CCCN(CC2CCCCC2)CCCN(S(=O)(=O)c2ccc(C(C)(C)C)cc2)C1
- IC50 (read-out: IC50): 780 nM
- IC50 (read-out: pIC50 (converted)): 776 nM

SMILES: C=C1CN(S(=O)(=O)c2ccc(C)cc2)CCCN(CC2CCCCC2)CCCN(S(=O)(=O)c2ccc3ccccc3c2)C1
- IC50 (read-out: IC50): 180 nM
- IC50 (read-out: pIC50 (converted)): 178 nM

SMILES: C=C1CNCCCN(CC2CCCCC2)CCCN(S(=O)(=O)c2ccc(C)cc2)C1
- IC50 (read-out: IC50): 19000 nM
- IC50 (read-out: pIC50 (converted)): 18600 nM

SMILES: C=C1CN(S(=O)(=O)c2ccc(C)cc2)CCCN(CC2CCCCC2)CCCN(S(=O)(=O)c2ccc([N+](=O)[O-])cc2)C1
- IC50 (read-out: IC50): 760 nM
- IC50 (read-out: pIC50 (converted)): 759 nM

SMILES: C=C1CN(S(=O)(=O)c2ccc(OC)cc2)CCCN(CC2CCCCC2)CCCN(S(=O)(=O)c2ccc(OC)cc2)C1
- IC50 (read-out: IC50): 130 nM
- IC50 (read-out: pIC50 (converted)): 135 nM

SMILES: C=C1CN(S(=O)(=O)c2ccc(C)cc2)CCCN(CC2CCCCC2)CCCN(S(=O)(=O)c2cccc3c(N(C)C)cccc23)C1
- IC50 (read-out: IC50): 1060 nM
- IC50 (read-out: pIC50 (converted)): 1070 nM

SMILES: C=C1CN(S(=O)(=O)c2ccc(OC)cc2)CCCN(CC2CCCCC2)CCCN(S(=O)(=O)c2cccc3c(N(C)C)cccc23)C1
- IC50 (read-out: IC50): 730 nM
- IC50 (read-out: pIC50 (converted)): 724 nM

SMILES: C=C1CN(S(=O)(=O)c2ccc(C)cc2)CCCN(Cc2ccccc2)CCCN(S(=O)(=O)c2cccc3c(N(C)C)cccc23)C1
- IC50 (read-out: IC50): 5900 nM
- IC50 (read-out: pIC50 (converted)): 5890 nM

SMILES: C=C1CN(S(=O)(=O)c2ccc(C)cc2)CCCN(Cc2ccccc2)CCCN(S(=O)(=O)c2ccc(C)cc2)C1 [CYCLOTRIAZADISULFONAMIDE HYDROCHLORIDE]
- IC50 (read-out: IC50): 560 nM
- IC50 (read-out: pIC50 (converted)): 562 nM

SMILES: C=C1CN(S(=O)(=O)c2ccc(C)cc2)CCCN(CC2CCCCC2)CCCN(S(=O)(=O)c2cccc3ccccc23)C1
- IC50 (read-out: IC50): 940 nM
- IC50 (read-out: pIC50 (converted)): 933 nM

SMILES: C=C1CN(S(=O)(=O)c2ccc(C)cc2)CCCN(CC2CCCCC2)CCCN(S(=O)(=O)c2ccc(Cl)cc2)C1
- IC50 (read-out: IC50): 360 nM
- IC50 (read-out: pIC50 (converted)): 363 nM
